This is an account of results in PubChem BioAssay.

Each structure is given as a SMILES string. Activity calls are given as the source filed them.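 How the source made its calls, unless noted: active means fluorescence slope higher than the sample average by over 3 SD (cut at about -0.22 in these data, passing the limit was not always enough); inactive means the rest.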

Assay [1] is described as follows: inhibitors of TNFa-induced NFkB p65 translocation, primary screen, imaging, HUVEC, MLSMR starter and 10KST1 sets (AID 438;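 active means inhibition above 20% together with a positive visual image hit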;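 further: compound added about 3h40 before a 20 min TNFalpha stimulation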;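 on inhibition: signal is the nuclear over cytoplasmic p65 intensity ratio per well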). As to conditions: HUVEC TNFa-induced p65 nuclear translocation; cell count: measured here: nuclei count (cytotoxicity indicator), at 2.08 µM; inhibition: at 2 µM, stronger effect = higher value, 0% TNFa-plus-vehicle, 100% no-TNFa wells.
The nature of assay [2]: inhibitors of mutant huntingtin aggregation, primary screen, imaging, exon1htt(103Q)mCFP cells, high-content imaging (AID 483;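 active means visual image review flags a hit and inhibition of aggregation exceeds 20%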;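 further: compound exposure lasted 3 days before fixation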;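 on nuclei count: percent of the per-plate median nuclei count of sample wells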). As to conditions: exon1htt(103Q)mCFP cell line, aggregate imaging, at 2 µM; inhibition of aggregation: stronger effect = higher value; nuclei count: measured here: cell count, toxicity.
A short description of assay [3]: inhibitors of E-selectin induction by TNFa, primary screen, imaging, HUVEC, immunofluorescence, MLSMR starter and 10KST1 sets (AID 487;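 active means visually confirmed hit in the image check and inhibition above 20%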;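 on inhibition: signal is fraction of cell area covered by stained E-selectin grains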;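 on nuclei count: 100% = median nuclei count of all wells on the same plate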). As to conditions: HUVEC TNFalpha-induced E-selectin immunofluorescence imaging, at 2 µM; inhibition: stronger effect = higher value; nuclei count: measured here: cell number, toxicity.
In assay [4] the target is Voltage-gated potassium channel subunit beta-2 (Rattus norvegicus) (UniProt P62483). Put plainly: KvBeta enzyme negative modulators, primary screen, biochemical, NADPH fluorescence (AID 622).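 Further: slope of raw intensity against log time taken from 70 to 1610 s.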 As to conditions: recombinant KvBeta, 4-cyanobenzaldehyde reduction, at 10 µM, stronger effect = higher value.
Sequence of Voltage-gated potassium channel subunit beta-2 (Rattus norvegicus) (P62483 whole entry, looked up): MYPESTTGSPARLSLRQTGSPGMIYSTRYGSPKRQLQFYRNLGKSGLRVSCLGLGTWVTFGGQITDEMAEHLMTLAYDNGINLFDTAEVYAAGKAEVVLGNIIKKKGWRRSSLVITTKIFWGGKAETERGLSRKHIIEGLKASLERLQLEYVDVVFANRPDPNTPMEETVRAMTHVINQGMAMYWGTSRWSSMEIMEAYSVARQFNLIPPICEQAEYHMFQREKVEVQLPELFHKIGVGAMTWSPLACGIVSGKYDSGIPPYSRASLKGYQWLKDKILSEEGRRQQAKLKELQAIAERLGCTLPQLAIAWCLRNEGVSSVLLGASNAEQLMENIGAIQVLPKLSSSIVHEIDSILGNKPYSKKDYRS
The target is the same in assay [5]. As to the kind of experiment: KvBeta positive modulators, primary screen, biochemical, NADPH fluorescence (AID 623;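 active means NADPH fluorescence slope more negative than the mean of all samples by about 3 SD, 99.7% confidence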;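 further: fluorescence intensity change per second fitted from 20 to 320 s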). As to conditions: Recombinant KvBeta, NADPH fluorescence decrease slope, 10 min; at 10 µM; stronger effect = lower value.
The target of assay [6] is Alpha-2C adrenergic receptor (Homo sapiens) (UniProt P18825). Put plainly: modulators of alpha2C/GIRK thallium flux, primary screen, cell-based, HEK293 alpha2C/GIRK1/2 (AID 624;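 active means fluorescence slope after compound addition differing from the mean of all screened samples at 99.7% confidence, in either direction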;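 further: slope of fluorescence ratio to pre-addition baseline per second over 15 to 24 s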). As to conditions: thallium flux BTC fluorescence, at 10 µM, actives lie on both sides.
Sequence of Alpha-2C adrenergic receptor (Homo sapiens) (P18825 whole entry, looked up): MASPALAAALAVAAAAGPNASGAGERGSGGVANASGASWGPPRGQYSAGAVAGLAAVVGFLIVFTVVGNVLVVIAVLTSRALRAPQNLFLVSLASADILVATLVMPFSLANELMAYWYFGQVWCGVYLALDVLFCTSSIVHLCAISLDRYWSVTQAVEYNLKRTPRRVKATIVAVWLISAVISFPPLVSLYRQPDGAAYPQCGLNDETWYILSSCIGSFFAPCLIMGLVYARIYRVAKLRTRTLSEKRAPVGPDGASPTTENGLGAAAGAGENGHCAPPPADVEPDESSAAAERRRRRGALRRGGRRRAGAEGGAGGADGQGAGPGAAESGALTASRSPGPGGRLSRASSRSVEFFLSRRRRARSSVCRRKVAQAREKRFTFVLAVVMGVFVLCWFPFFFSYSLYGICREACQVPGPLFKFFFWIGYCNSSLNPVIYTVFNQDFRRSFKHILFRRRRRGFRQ
A short description of assay [7]: inhibitors of larval lipid processing in zebrafish, primary screen, whole organism, PED6 fluorescence, gall bladder and intestine (AID 686;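 active means a full or partial loss of lipid-probe fluorescence in the fish gall bladder, intestine or both, judged by eye; inactive means no fluorescence loss, or compound toxic to the fish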;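 further: larvae 5 to 7 days old with five fish per well; signal comes from phospholipase A2 cleavage of quenched PED6 carried via bile; overnight exposure to compound and PED6 before scoring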). As to conditions: Zebrafish larvae PED6 lipid processing, fluorescence scoring; screened at 20 µM (by protocol). In short, it runs like this:
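System: live zebrafish larvae aged 5-7 days, whole organism; measure: graded gall bladder and intestinal fluorescence inhibition per well; incubation: overnight exposure; reagent: ingested quenched lipid PED6 at 100 nM; signal: By-eye fluorescence microscopy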

Assay [8] is described as follows: inhibitors of Sendai virus-induced IRF3 signaling, primary screen, TLR/RLR signaling modifier project, cell-based, Sendai virus stimulus, luciferase, 10K MLSCN set (AID 602276;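 active means inhibition at or above 50% at 10 µM; inactive means inhibition below 50%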;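 further: firefly luciferase from ISG56 promoter only with Renilla not read in this screen; 0% = Sendai virus plus DMSO and 100% = medium plus DMSO without virus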). As to conditions: HEK293 RL24 IRF3 luciferase reporter, at 10 µM, stronger effect = higher value. For orientation: Reporter assays use an easily measured gene product as a stand-in for the process of interest.

The nature of assay [9]: inhibitors of poly I:C-induced TLR3 signaling, primary screen, cell-based, poly I:C stimulus, luciferase, 10K MLSCN set (AID 602277;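 active means inhibition of the reporter signal at or above 50%; inactive means inhibition below 50%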). As to conditions: HEK293-TLR3 RL24 IRF3 luciferase reporter, at 10 µM, stronger effect = higher value.

For the compound `c1cncc(C2Nc3ccccc3-c3nc4ccccc4n32)c1` (stereo unspecified), the cell count in [1] amounted to 428. Also, the inhibition – broadly, the change of the read-out against control, counted positive when it falls – was 21.8% (active) in [1], -151% (inactive) in [3], -7% (inactive) in assay [8] and -38.6% (inactive) in assay [9]. Moreover, in assay [2], the inhibition of aggregation was 2.7% (inactive). The nuclei count in assay [2] was 93.3%; in [3], 116%. Besides, in assay [4], the fluorescence slope was -0.37 (inactive). In addition, in assay [5], the NADPH fluorescence slope was -5.6e-05 (inactive). In assay [6], the slope was 0.00507 (inactive). Further, the outcome in [7] was inactive.
`Cc1ccc(C)c(-n2nnnc2SCC(=O)NCCC2=CCCCC2)c1`: the cell count in [1] was found to be 409. For the same compound, the inhibition in assay [1] is -6.6% (inactive); in [3], -16.3% (inactive); in assay [8], 17.6% (inactive); in [9] it was 14.8% (inactive). In addition, the inhibition of aggregation in [2] was 28.8% (inactive). Further, the nuclei count worked out at 99.5% in assay [2] and 106% in assay [3]. The fluorescence slope in assay [4] is -0.468 (inactive). Also, the NADPH fluorescence slope in assay [5] was -5.4e-05 (inactive). Further, in assay [6], the slope was 0.00361 (inactive). Besides, the result in [7] was inactive.
In the case of `COc1ccc(C(C)NC(=O)c2ccoc2C)cc1OC` (stereo unspecified), in assay [1], the cell count came out at 307. In addition, the inhibition in [1] is -8.9% (inactive); in [3] it was 51.2% (inactive); in assay [8] it was 14.4% (inactive); in assay [9], 19.8% (inactive). Also, the inhibition of aggregation in assay [2] is -2.3% (inactive). Moreover, the nuclei count was 105% in assay [2] and 54.3% in [3]. Also, the fluorescence slope in assay [4] is -0.383 (inactive). The NADPH fluorescence slope in assay [5] is -2.1e-05 (inactive). In assay [6], the slope was 0.00668 (inactive). In [7], the outcome was inactive.
`COc1ccc(Cl)cc1N1CCN(CCNC(=O)Nc2ccccc2C)CC1`: in assay [1], the cell count was 353. Further, the inhibition in assay [1] was 0.6% (inactive); in assay [3], -3.8% (inactive); in [8], 21.9% (inactive); in assay [9], 8.13% (inactive). In addition, the inhibition of aggregation in [2] was -3.4% (inactive). The nuclei count in [2] is 108%; in assay [3], 111%. In assay [4], the fluorescence slope was -0.452 (inactive). In addition, the NADPH fluorescence slope in [5] was -1.3e-05 (inactive). The slope in assay [6] is 0.00435 (inactive). Also, the call in [7] was inactive.
As to `CCCCCCn1c(CN2CCCC(C)C2)nc2c1c(=O)n(C)c(=O)n2C` (stereo unspecified), in assay [1], the cell count is 302. Moreover, the inhibition in [1] was -3.8% (inactive); in assay [3] it was -46.9% (inactive); in assay [8], 17.5% (inactive); in assay [9] it was 9.02% (inactive). Also, in assay [2], the inhibition of aggregation was -10.6% (inactive). Also, the results for the nuclei count in assay [2] and in assay [3] were 104% and 114%, respectively. For the same compound, the fluorescence slope in assay [4] was -0.396 (inactive). In addition, the NADPH fluorescence slope in assay [5] is -4.7e-05 (inactive). Moreover, the slope in [6] was 0.00516 (inactive). Moreover, the compound was called inactive in [7].
Consider `CNC(=O)OC(C)CNS(=O)(=O)c1ccc(C)cc1` (stereo unspecified), for which the cell count in [1] turned out to be 441. In addition, the inhibition in [1] was 9.8% (inactive); in assay [3] it was -36.3% (inactive); in [8], 19.5% (inactive); in assay [9] it was 17.5% (inactive). Moreover, in assay [2], the inhibition of aggregation was 5.2% (inactive). The nuclei count in [2] came to 103%; in [3], 118%. The fluorescence slope in assay [4] is -0.433 (inactive). Further, the NADPH fluorescence slope in [5] was -4.1e-05 (inactive). In addition, the slope in [6] was 0.00412 (inactive). In assay [7], the compound was called inactive.
In the case of `O=C(CSc1nc2ccccc2o1)N1CCN(C(=O)c2ccco2)CC1`, the cell count in [1] was 595. Also, the inhibition is -11.5% (inactive) in [1], -19.5% (inactive) in assay [3], 3.77% (inactive) in assay [8] and 3.76% (inactive) in [9]. Also, the inhibition of aggregation in assay [2] is 9.6% (inactive). Also, the nuclei count worked out at 102% in [2] and 99.6% in assay [3]. Besides, in assay [4], the fluorescence slope was -0.376 (inactive). The NADPH fluorescence slope in assay [5] was -5.7e-05 (inactive). Further, the slope in assay [6] was 0.00634 (inactive). Besides, in assay [7], the outcome was inactive.
Consider `CCCCCc1nnc(NC(=O)Cc2cccs2)s1`, for which, in assay [1], the cell count was determined as 325. In addition, the inhibition in assay [1] is 3.8% (inactive); in assay [3], -23.7% (inactive); in assay [8], 11.9% (inactive); in assay [9], 1.2% (inactive). The inhibition of aggregation in [2] is -1.3% (inactive). Also, the nuclei count in assay [2] was found to be 93.5%; in assay [3], 95.6%. Also, the fluorescence slope in assay [4] is -0.412 (inactive). In [5], the NADPH fluorescence slope is -5.9e-05 (inactive). The slope in assay [6] is 0.00431 (inactive). Also, the compound was classed as inactive in assay [7].
As for `O=C1C2CCCN2C(c2ccccc2)N1c1ccc(Cl)cc1` (stereo unspecified), in [1], the cell count came out at 374. Besides, the inhibition was 5.5% (inactive) in assay [1], -25.3% (inactive) in [3], 31.4% (inactive) in [8] and -130% (inactive) in [9]. Further, in assay [2], the inhibition of aggregation was -14.7% (inactive). Moreover, the nuclei count stood at 99.5% in [2] and 114% in [3]. In [4], the fluorescence slope was -0.424 (inactive). For the same compound, the NADPH fluorescence slope in [5] is -6.3e-05 (inactive). Moreover, the slope in assay [6] was 0.00548 (inactive). The compound was called inactive in assay [7].
Turning to `COc1ccccc1-n1nnnc1SCc1cc2c(cc1Br)OCO2`, the cell count in assay [1] is 319. Also, the inhibition was -4.5% (inactive) in assay [1], -168% (inactive) in assay [3], 19.6% (inactive) in [8] and 22.9% (inactive) in assay [9]. In addition, in assay [2], the inhibition of aggregation is -1.1% (inactive). In addition, the nuclei count in assay [2] was 90.3%; in assay [3] it was 130%. Moreover, the fluorescence slope in assay [4] is -0.437 (inactive). In addition, the NADPH fluorescence slope in [5] was -4.6e-05 (inactive). The slope in assay [6] was 0.00645 (inactive). In addition, the compound was called inactive in [7].
As for `Cc1ccc(C(O)c2nc3ccccc3n2C(C)C)cc1` (stereo unspecified), in assay [1], the cell count is 304. Also, the inhibition in assay [1] was -3.7% (inactive); in assay [3], 28.8% (inactive); in [8], 20% (inactive); in assay [9] it was 11.8% (inactive). Moreover, the inhibition of aggregation in [2] was 11% (inactive). For the same compound, the nuclei count worked out at 91.7% in [2] and 86.7% in assay [3]. For the same compound, in [4], the fluorescence slope was -0.418 (inactive). In addition, the NADPH fluorescence slope in assay [5] is -1.7e-05 (inactive). Also, in assay [6], the slope was 0.00388 (inactive). Also, in [7], the compound was classed as inactive.
Take `COc1ccccc1N1CCN(c2cc(N3CCCC3)nc(C)n2)CC1`: the cell count in assay [1] came to 310. The inhibition was 7.3% (inactive) in [1], -60.1% (inactive) in assay [3], 3.33% (inactive) in assay [8] and 1.07% (inactive) in assay [9]. Further, in assay [2], the inhibition of aggregation is 0% (inactive). Moreover, the results for the nuclei count in assay [2] and in assay [3] were 102% and 136%, respectively. Also, the fluorescence slope in assay [4] was -0.471 (inactive). Also, the NADPH fluorescence slope in assay [5] was -7.2e-05 (inactive). Moreover, the slope in assay [6] was 0.0045 (inactive). Also, the compound was called inactive in [7].
For the compound `O=C(CN1CCN(Cc2ccccc2)CC1)NCC1COc2ccccc2O1` (stereo unspecified), the cell count in assay [1] was 531. Besides, the inhibition in [1] is -6.7% (inactive); in [3] it was -17.6% (inactive); in assay [8], 12.2% (inactive); in assay [9] it was 98.2% (active). For the same compound, in assay [2], the inhibition of aggregation was -7% (inactive). Moreover, the nuclei count was 95.7% in assay [2] and 94.9% in [3]. The fluorescence slope in assay [4] is -0.356 (inactive). For the same compound, in assay [5], the NADPH fluorescence slope was -7.8e-05 (inactive). Moreover, the slope in assay [6] is 0.00497 (inactive). Besides, in assay [7], the compound was called inactive.
